Experimental findings from the array DNA melting data of Ke et al. (doi:10.1101/2024.01.08.574731) are described below.

A short description of data set [1]: folding enthalpy; higher = less favourable; fluorescence melt of hairpins on a sequencing array, two-state fit. As to conditions: sodium 0.088 M. The method, boiled down:
(§1)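 Folding enthalpy and melting temperature come from bootstrapped two-state fits to Cy3 fluorescence of library hairpins carrying annealed Cy3 and quencher oligos on a sequenced MiSeq flow cell. Imaging was done in 50 mM Na-HEPES pH 8.0, 25 mM NaCl, stepping by 2.5 °C up to 60 °C, and signals were normalised to pre-quench Cy3 and to control constructs. Results of four replicates were combined by inverse variance, and fitted temperatures were raised by 9.35 °C to match UV melts.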

Data set [2] in a line: melting temperature; fluorescence melt of hairpins on a sequencing array, two-state fit, raised by 9.35 °C to match UV melts. As to conditions: sodium 0.088 M. The method, boiled down:
as §1

Consider GATCGAAAACTCGATC ((((((....)))))), for which, in data set [1], the folding enthalpy was -127 kJ/mol. The Tm in data set [2] stood at 47.2 °C.
The like results for GCTGCTCCGAAAGGAAGC (((..(((....)))))) were, in that order, -58.8 kJ/mol and 47 °C.
The like results for GCGAATGGAAACACTCGC ((((.((....)).)))) were, in that order, -147 kJ/mol and 46.2 °C.
The like results for GAACGGCCGAAAGGCTTC (((..(((....)))))) were, in that order, -31.9 kJ/mol and 21.1 °C.
GATGACGAAAGTCAGATC ((((((....)))..))): in data set [1], the folding enthalpy is -74.6 kJ/mol. Also, the Tm in data set [2] was found to be 52.1 °C.
The like results for GGGTGGGGAAACCTGCCC (((..((....))..))) were, in that order, -107 kJ/mol and 49.7 °C.
The like results for GCATGTGGAAACACATGC (((((((....))))))) were, in that order, -155 kJ/mol and 68.5 °C.
Regarding GTAGCCGAAAGGCCGTAC ((((((....)))..))), the folding enthalpy in data set [1] was -29.9 kJ/mol. The Tm in data set [2] turned out to be 26.7 °C.
The like results for GCGAGCGAAAGCTTTCGC ((((((....)))..))) were, in that order, -55.2 kJ/mol and 50.3 °C.
The like results for GGGCCCGGAAACAGGCCC (((((.(....).))))) were, in that order, -143 kJ/mol and 59.1 °C.
Regarding CGAATCGGAAACGATCG (((.(((....)))))), the folding enthalpy in data set [1] is -136 kJ/mol. Also, the Tm in data set [2] amounted to 45.6 °C.
The like results for GCTGGGGGAAACCCTAGC (((.(((....))).))) were, in that order, -151 kJ/mol and 53.2 °C.
The like results for GCAGACGAAAGTCCCTGC ((((((....)))..))) were, in that order, -61.9 kJ/mol and 32.9 °C.
The like results for GCACGCGAAAGCGCCTGC ((((((....)))..))) were, in that order, -40.5 kJ/mol and 37.1 °C.
Regarding GATCAATCCCTTGATC ((((((....)))))), the folding enthalpy in data set [1] is -174 kJ/mol. Further, the Tm in data set [2] came to 46.7 °C.
As to GATCGTCGAGACGATC ((((((....)))))), the folding enthalpy in data set [1] was -154 kJ/mol. In addition, in data set [2], the Tm came to 60 °C.
As for GTTGCCCGAAAGGGAAC (((.(((....)))))), the folding enthalpy in data set [1] was -65.4 kJ/mol. Moreover, the Tm in data set [2] turned out to be 47.6 °C.
The like results for GTGGCTGGAAACAGTCGC (.(.(((....))).).) were, in that order, -103 kJ/mol and 47 °C.
GTTGTGCCGAAAGGCAAC (((..(((....)))))): the folding enthalpy in data set [1] was -82 kJ/mol. For the same sequence, the Tm in data set [2] was determined as 53 °C.
The like results for GTTTGAGAAATCAAAC ((((((....)))))) were, in that order, -116 kJ/mol and 47 °C.
Regarding GCTTAGGAAACTAAGC ((((((....)))))), the folding enthalpy in data set [1] is -133 kJ/mol. Also, the Tm in data set [2] was 52.7 °C.
For GATCTCTAATGAGATC ((((((....)))))), in data set [1], the folding enthalpy was -195 kJ/mol. Moreover, the Tm in data set [2] was determined as 49.9 °C.
The like results for GATCTTTTCAAAGATC ((((((....)))))) were, in that order, -182 kJ/mol and 48.7 °C.
The like results for GATCTTTGCAAGATC ((((((...)))))) were, in that order, -145 kJ/mol and 46.4 °C.
GCCTGGAAACAGGC (((((....))))): the folding enthalpy in data set [1] was -113 kJ/mol. In addition, the Tm in data set [2] was determined as 63.4 °C.
The like results for GCATTGTCGAAAGACTGC (((..(((....)))))) were, in that order, -95.3 kJ/mol and 37.2 °C.
The like results for CGACTCCGGAAACGGTCG (((..(((....)))))) were, in that order, -101 kJ/mol and 38.4 °C.
With GTTGTTCCGAAAGGAAAC (((..(((....)))))), the folding enthalpy in data set [1] is -85.8 kJ/mol. Further, the Tm in data set [2] worked out at 49.1 °C.
The like results for GCGGTATCGAAAGATCGC (((..(((....)))))) were, in that order, -101 kJ/mol and 47.1 °C.
The like results for GCAATAGGAAACCATTGC (((((.(....).))))) were, in that order, -117 kJ/mol and 39.2 °C.
